Reference: ChEMBL document CHEMBL4184325, “Discovery of 4,7-Diamino-5-(4-phenoxyphenyl)-6-methylene-pyrimido[5,4- b]pyrrolizines as Novel Bruton's Tyrosine Kinase Inhibitors” (J Med Chem, 2018)

Tests used:
Ramos = experiment: Antiproliferative activity against human Ramos cells after 72 hrs by MTT assay; type: functional, cell-based
How it was run: (§1)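 Cells grown in RPMI-1640 with FBS at 37 °C, 5% CO2. Seeded and grown 2 h, then treated with various concentrations in PBS solution, each in triplicate, and cultured a further 72 h. Viability read by MTT. IC50 from the Logit method, given as mean ± SD of three independent determinations.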

[1] = target: Tyrosine-protein kinase BTK (Homo sapiens, UniProt Q06187); experiment: Inhibition of recombinant human BTK using Poly(Glu, Tyr) 4:1 as substrate after 1 hr by ELISA
TMD8 = experiment: Antiproliferative activity against human TMD8 cells after 72 hrs by MTT assay; type: functional, cell-based; conditions: TMD8, 72 h; how it was run: as §1
[2] = (§2) Oral bioavailability in rat at 3 mg/kg; type: ADME, organism-based; conditions: in vivo
How it was run: (§3)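 Rats were given compound at 1 mg/kg iv or 3 mg/kg po. Vehicle was DMSO, Tween 80 and normal saline. Values are the average of three determinations.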

Mus musculus = experiment: Toxicity in CB17 SCID nude mouse xenografted with human TMD8 cells assessed as change in body weight at 25 mg/kg, po qd administered for 13 consecutive days measured during compound dosing up to day 17 post dose; type: organism-based; conditions: in vivo
Rattus norvegicus [3] = experiment: AUC (0 to infinity) in rat at 3 mg/kg, po; type: ADME, organism-based; set-up: dose 3 mg/kg, time infinity, route oral; conditions: in vivo
How it was run: (§4)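 Rats dosed orally at 3 mg/kg; vehicle DMSO, Tween 80, normal saline; values are the average of three determinations.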

[4] = Drug metabolism in mouse liver microsomes treated with (S)-N-(4-Amino-6-methylene-5-(4-phenoxyphenyl)-7,8-dihydro-6H-pyrimido[5,4-b]pyrrolizin-7-yl)acrylamide after 3 hrs; type: ADME, microsome
[5] = Drug metabolism in rat liver microsomes treated with (S)-N-(4-Amino-6-methylene-5-(4-phenoxyphenyl)-7,8-dihydro-6H-pyrimido[5,4-b]pyrrolizin-7-yl)acrylamide after 3 hrs; type: ADME, microsome
[6] = Drug metabolism in human liver microsomes treated with (S)-N-(4-Amino-6-methylene-5-(4-phenoxyphenyl)-7,8-dihydro-6H-pyrimido[5,4-b]pyrrolizin-7-yl)acrylamide after 3 hrs; type: ADME, microsome
[7] = Tmax in rat at 3 mg/kg, po; type: ADME, organism-based; conditions: in vivo; how it was run: as §3
[8] = Drug metabolism in mouse liver microsomes assessed as (S)-N-(4-amino-6-methylene-5-(4-phenoxyphenyl)-7,8-dihydro-6H-pyrimido[5,4-b]pyrrolizin-7-yl)-4-hydroxybut-2-ynamide formation after 3 hrs; type: ADME, microsome
Rattus norvegicus [9] = experiment: Half life in rat at 1 mg/kg, iv; type: ADME, organism-based; conditions: in vivo
How it was run: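 Rats given 1 mg/kg intravenously; vehicle DMSO, Tween 80, normal saline; values are the average of three determinations.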

[10] = Drug metabolism in human liver microsomes assessed as (S)-N-(4-amino-5-(4-hydroxyphenyl)-6-methylene-7,8-dihydro-6H-pyrimido[5,4-b]pyrrolizin-7-yl)but-2-ynamide formation after 3 hrs; type: ADME, microsome
[11] = Drug metabolism in rat liver microsomes assessed as (S)-N-(4-amino-5-(4-(4-hydroxyphenoxy)phenyl)-6-methylene-7,8-dihydro-6H-pyrimido[5,4-b]pyrrolizin-7-yl)-4-hydroxybut-2-ynamide formation after 3 hrs; type: ADME, microsome
[12] = Drug metabolism in mouse liver microsomes assessed as (S)-N-(4-amino-5-(4-(4-hydroxyphenoxy)phenyl)-6-methylene-7,8-dihydro-6H-pyrimido[5,4-b]pyrrolizin-7-yl)but-2-ynamide formation after 3 hrs; type: ADME, microsome
[13] = Drug metabolism in rat liver microsomes assessed as (S)-N-(4-amino-5-(4-(4-hydroxyphenoxy)phenyl)-6-methylene-7,8-dihydro-6H-pyrimido[5,4-b]pyrrolizin-7-yl)but-2-ynamide formation after 3 hrs; type: ADME, microsome
[14] = Drug metabolism in human liver microsomes assessed as (S)-N-(4-amino-5-(4-(4-hydroxyphenoxy)phenyl)-6-methylene-7,8-dihydro-6H-pyrimido[5,4-b]pyrrolizin-7-yl)-4-hydroxybut-2-ynamide formation after 3 hrs; type: ADME, microsome
[15] = Drug metabolism in rat liver microsomes assessed as (S)-N-(4-amino-5-(4-hydroxyphenyl)-6-methylene-7,8-dihydro-6H-pyrimido[5,4-b]pyrrolizin-7-yl)but-2-ynamide formation after 3 hrs; type: ADME, microsome
[16] = Cmax in rat at 3 mg/kg, po; type: ADME, organism-based; set-up: dose 3 mg/kg, route oral; conditions: in vivo; how it was run: as §4
Rattus norvegicus [17] = experiment: Volume of distribution at steady state in rat at 1 mg/kg, iv; type: ADME, organism-based; conditions: in vivo; how it was run: as §3
Rattus norvegicus [18] = experiment: as §2; type: ADME, organism-based; conditions: in vivo; how it was run: as §3
[19] = Drug metabolism in rat liver microsomes assessed as (S)-N-(4-amino-6-methylene-5-(4-phenoxyphenyl)-7,8-dihydro-6H-pyrimido[5,4-b]pyrrolizin-7-yl)-4-hydroxybut-2-ynamide formation after 3 hrs; type: ADME, microsome
[20] = Drug metabolism in mouse liver microsomes assessed as (S)-4-(4-(4,7-diamino-6-methylene-7,8-dihydro-6H-pyrimido[5,4-b]pyrrolizin-5-yl)phenoxy)phenol formation after 3 hrs; type: ADME, microsome
[21] = Drug metabolism in human liver microsomes assessed as (S)-N-(4-amino-6-methylene-5-(4-phenoxyphenyl)-7,8-dihydro-6H-pyrimido[5,4-b]pyrrolizin-7-yl)-4-hydroxybut-2-ynamide formation after 3 hrs; type: ADME, microsome
[22] = target: Tyrosine-protein kinase Blk (Homo sapiens, UniProt P51451); experiment: Inhibition of partial length human BLK expressed in bacteria assessed as residual activity at 1 uM relative to control
How it was run: (§5)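 KINOMEscan competition binding panel of 468 kinases with compound at 1 μM. Result is % control = (test − positive control signal)/(DMSO negative − positive control signal) × 100.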

[23] = target: Dual specificity mitogen-activated protein kinase kinase; MEK1/2 (Homo sapiens) (UniProt P36507+Q02750); experiment: Inhibition of human MEK assessed as residual activity at 1 uM relative to control; type: protein assay; how it was run: as §5
[24] = target: Tyrosine-protein kinase BTK (Homo sapiens, UniProt Q06187, C481S); experiment: Inhibition of recombinant full-length N-terminal His-tagged human BTK C481S mutant expressed in baculovirus infected Sf9 insect cells using Poly(Glu, Tyr) 4:1 as substrate after 1 hr by ELISA
[25] = target: Receptor tyrosine-protein kinase erbB-4 (Homo sapiens, UniProt Q15303); experiment: Inhibition of partial length human ErbB4 expressed in bacteria assessed as residual activity at 1 uM relative to control; how it was run: as §5
[26] = Drug metabolism in human liver microsomes treated with (S)-N-(4-Amino-6-methylene-5-(4-phenoxyphenyl)-7,8-dihydro-6H-pyrimido[5,4-b]pyrrolizin-7-yl)but-2-ynamide after 3 hrs; type: ADME, microsome
[27] = Drug metabolism in rat liver microsomes treated with (S)-N-(4-Amino-6-methylene-5-(4-phenoxyphenyl)-7,8-dihydro-6H-pyrimido[5,4-b]pyrrolizin-7-yl)but-2-ynamide after 3 hrs; type: ADME, microsome
[28] = Drug metabolism in mouse liver microsomes treated with (S)-N-(4-Amino-6-methylene-5-(4-phenoxyphenyl)-7,8-dihydro-6H-pyrimido[5,4-b]pyrrolizin-7-yl)but-2-ynamide after 3 hrs; type: ADME, microsome

Sequence of Tyrosine-protein kinase BTK (Homo sapiens, UniProt Q06187) (Q06187 whole entry): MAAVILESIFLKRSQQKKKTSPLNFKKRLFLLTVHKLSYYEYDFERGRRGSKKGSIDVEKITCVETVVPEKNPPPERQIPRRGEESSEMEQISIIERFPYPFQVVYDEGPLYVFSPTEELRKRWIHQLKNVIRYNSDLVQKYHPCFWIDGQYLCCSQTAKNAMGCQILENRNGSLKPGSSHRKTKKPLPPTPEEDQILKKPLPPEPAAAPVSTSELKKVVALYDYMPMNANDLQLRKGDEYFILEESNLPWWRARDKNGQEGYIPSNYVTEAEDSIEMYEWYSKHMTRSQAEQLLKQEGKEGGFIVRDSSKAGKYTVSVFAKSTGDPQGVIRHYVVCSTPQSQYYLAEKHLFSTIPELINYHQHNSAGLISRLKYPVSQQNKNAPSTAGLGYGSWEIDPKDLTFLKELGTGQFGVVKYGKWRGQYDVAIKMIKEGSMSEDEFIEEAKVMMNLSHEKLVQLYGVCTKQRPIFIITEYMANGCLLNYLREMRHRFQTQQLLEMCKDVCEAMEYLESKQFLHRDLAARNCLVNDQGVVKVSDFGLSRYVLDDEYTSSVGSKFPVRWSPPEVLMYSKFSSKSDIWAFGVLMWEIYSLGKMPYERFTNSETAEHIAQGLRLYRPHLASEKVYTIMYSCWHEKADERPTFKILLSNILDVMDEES
Sequence of Receptor tyrosine-protein kinase erbB-4 (Q15303 whole entry): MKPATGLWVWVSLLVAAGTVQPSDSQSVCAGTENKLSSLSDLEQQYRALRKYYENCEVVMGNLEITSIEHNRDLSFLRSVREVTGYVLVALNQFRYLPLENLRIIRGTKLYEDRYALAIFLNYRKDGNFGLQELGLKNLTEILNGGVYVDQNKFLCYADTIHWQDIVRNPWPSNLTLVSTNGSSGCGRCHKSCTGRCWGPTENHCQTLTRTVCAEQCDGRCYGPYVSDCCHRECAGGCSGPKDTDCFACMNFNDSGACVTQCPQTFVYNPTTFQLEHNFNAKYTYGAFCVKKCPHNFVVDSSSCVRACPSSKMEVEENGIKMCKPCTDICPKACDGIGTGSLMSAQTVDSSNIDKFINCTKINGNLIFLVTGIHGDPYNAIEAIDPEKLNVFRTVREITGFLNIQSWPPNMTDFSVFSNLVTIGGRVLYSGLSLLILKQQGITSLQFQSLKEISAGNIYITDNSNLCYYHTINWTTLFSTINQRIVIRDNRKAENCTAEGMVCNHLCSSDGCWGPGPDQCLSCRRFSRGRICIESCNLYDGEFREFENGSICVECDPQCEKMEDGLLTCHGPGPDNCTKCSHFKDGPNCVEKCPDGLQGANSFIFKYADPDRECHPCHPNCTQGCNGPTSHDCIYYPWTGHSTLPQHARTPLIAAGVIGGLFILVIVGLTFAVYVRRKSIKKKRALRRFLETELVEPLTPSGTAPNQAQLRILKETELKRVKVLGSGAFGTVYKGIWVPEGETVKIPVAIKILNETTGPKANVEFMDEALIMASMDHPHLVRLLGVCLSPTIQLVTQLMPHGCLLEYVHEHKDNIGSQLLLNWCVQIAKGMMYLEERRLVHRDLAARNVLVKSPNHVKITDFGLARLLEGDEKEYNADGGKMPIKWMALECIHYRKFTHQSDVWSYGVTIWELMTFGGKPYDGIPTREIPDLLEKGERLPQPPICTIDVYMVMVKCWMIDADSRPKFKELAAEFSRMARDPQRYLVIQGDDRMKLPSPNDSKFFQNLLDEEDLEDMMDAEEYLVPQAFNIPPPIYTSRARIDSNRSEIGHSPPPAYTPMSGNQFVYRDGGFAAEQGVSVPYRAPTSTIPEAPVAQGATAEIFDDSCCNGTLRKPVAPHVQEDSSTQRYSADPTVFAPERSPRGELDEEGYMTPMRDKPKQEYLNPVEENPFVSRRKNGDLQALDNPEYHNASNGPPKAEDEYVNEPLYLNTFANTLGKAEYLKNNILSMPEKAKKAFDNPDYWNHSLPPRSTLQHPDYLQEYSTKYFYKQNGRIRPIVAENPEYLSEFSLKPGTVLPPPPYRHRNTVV
Sequence of Tyrosine-protein kinase Blk (P51451 2-505 limits assumed): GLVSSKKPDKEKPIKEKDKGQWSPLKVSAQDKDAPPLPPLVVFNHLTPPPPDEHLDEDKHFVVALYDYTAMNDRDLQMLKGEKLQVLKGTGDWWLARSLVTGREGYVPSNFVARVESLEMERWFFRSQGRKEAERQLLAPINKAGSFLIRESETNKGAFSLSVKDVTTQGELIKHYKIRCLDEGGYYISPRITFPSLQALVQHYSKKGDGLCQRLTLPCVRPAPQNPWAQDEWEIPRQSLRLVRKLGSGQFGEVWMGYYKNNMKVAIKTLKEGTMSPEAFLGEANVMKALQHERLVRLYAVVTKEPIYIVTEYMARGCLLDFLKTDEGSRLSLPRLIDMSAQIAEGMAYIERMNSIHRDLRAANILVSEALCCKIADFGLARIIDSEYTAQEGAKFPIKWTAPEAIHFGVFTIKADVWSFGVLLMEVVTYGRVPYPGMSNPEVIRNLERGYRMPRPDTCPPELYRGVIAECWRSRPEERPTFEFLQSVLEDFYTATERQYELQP
Sequence of Dual specificity mitogen-activated protein kinase kinase; MEK1/2 (Homo sapiens) (P36507 whole entry, looked up): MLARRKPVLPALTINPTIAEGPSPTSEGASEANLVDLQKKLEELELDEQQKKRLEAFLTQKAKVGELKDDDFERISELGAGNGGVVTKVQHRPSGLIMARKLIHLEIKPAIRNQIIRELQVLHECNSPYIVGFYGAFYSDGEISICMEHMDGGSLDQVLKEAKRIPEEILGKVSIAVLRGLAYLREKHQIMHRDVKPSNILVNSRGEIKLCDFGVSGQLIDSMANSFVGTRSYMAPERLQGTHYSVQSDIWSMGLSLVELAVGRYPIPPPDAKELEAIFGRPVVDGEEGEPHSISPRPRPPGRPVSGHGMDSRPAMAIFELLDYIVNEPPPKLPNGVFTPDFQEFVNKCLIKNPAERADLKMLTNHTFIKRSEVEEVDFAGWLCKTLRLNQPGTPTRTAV
Sequence of Dual specificity mitogen-activated protein kinase kinase; MEK1/2 (Homo sapiens) (Q02750 whole entry, looked up): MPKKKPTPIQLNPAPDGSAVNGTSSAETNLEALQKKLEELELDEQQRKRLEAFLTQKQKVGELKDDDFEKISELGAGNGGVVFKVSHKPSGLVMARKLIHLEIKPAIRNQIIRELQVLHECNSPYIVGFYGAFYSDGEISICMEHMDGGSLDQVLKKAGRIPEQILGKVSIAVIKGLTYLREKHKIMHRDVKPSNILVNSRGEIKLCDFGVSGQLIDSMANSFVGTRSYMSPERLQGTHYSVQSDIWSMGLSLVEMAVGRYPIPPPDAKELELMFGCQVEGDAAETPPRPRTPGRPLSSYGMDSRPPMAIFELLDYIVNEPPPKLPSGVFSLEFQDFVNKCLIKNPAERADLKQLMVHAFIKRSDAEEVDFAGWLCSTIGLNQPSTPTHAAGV
Sequence of Tyrosine-protein kinase BTK (Homo sapiens, UniProt Q06187, C481S) (Q06187 2-659 C481S limits assumed): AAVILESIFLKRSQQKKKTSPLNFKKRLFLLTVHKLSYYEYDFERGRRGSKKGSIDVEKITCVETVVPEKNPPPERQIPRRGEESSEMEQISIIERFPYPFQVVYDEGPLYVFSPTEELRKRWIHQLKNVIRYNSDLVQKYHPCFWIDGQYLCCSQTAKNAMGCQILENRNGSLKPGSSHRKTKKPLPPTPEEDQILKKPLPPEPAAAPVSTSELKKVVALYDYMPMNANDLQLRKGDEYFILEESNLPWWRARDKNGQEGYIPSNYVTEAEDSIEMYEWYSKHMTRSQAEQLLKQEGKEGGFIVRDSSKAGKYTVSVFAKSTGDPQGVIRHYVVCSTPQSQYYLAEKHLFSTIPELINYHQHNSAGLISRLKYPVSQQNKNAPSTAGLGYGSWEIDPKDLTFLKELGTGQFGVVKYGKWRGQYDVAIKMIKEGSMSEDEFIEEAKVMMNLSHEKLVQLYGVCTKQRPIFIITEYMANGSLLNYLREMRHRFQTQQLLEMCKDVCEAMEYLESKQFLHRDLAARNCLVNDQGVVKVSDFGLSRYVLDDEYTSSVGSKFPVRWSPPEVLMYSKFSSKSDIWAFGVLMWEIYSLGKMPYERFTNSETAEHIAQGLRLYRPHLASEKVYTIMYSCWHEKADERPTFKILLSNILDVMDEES

## C=CC(=O)N[C@@H]1Cn2c(c(-c3ccc(C(=O)Nc4ccccn4)cc3)c3c(N)ncnc32)C1=C
Ramos
  IC50: 14300 nM
[1]
  IC50: 0.5 nM
TMD8
  IC50: 4 nM
[2]
  bioavailability: 8.24%

## C=CC(=O)N1CCC[C@@H](n2nc(-c3ccc(Oc4ccccc4)cc3)c3c(N)ncnc32)C1 [IBRUTINIB]
Mus musculus
  Activity: Non-Toxic
Ramos
  IC50: 920 nM
TMD8
  IC50: 10 nM
Rattus norvegicus [3]
  AUC: 57 ng·h/mL

## C=C1c2c(-c3ccc(Oc4ccccc4)cc3)c3c(N)ncnc3n2C[C@H]1NC(=O)C(O)CO (stereo partly drawn)
[4]
  Drug metabolism: Metabolite_Detected
[5]
  Drug metabolism: Metabolite_Detected
[6]
  Drug metabolism: Metabolite_Detected

## C=CC(=O)N[C@@H]1Cn2c(c(-c3ccc(O)cc3)c3c(N)ncnc32)C1=C
[5]
  Drug metabolism: Metabolite_Detected
[6]
  Drug metabolism: Metabolite_Detected

## C=C1c2c(-c3ccc(Oc4ccccc4)cc3)c3c(N)ncnc3n2CC1N (stereo not drawn)
[1]
  IC50: > 1000 nM

## CCC(=O)NC1CCc2c(-c3ccc(Oc4ccccc4)cc3)c3c(N)ncnc3n2C1 (stereo not drawn)
[1]
  IC50: 417 nM

## C=CC(=O)N[C@@H]1Cn2c(c(-c3ccc(Oc4ccc(OC(F)(F)F)cc4)cc3)c3c(N)ncnc32)C1=C
[1]
  IC50: 3.5 nM

## C=C1c2c(-c3ccc(Oc4ccccc4)cc3)c3c(N)ncnc3n2C[C@H]1NC(=O)C#CC
[7]
  Tmax: 15 min
[1]
  IC50: 0.4 nM
[8]
  Drug metabolism: Metabolite_Detected
Rattus norvegicus [9]
  t1/2: 32.4 min
[10]
  Drug metabolism: Metabolite_Detected
[11]
  Drug metabolism: Metabolite_Detected
[12]
  Drug metabolism: Metabolite_Detected
[13]
  Drug metabolism: Metabolite_Detected
[14]
  Drug metabolism: Metabolite_Detected
[15]
  Drug metabolism: Metabolite_Detected
[16]
  Cmax: 340 ng/mL
Rattus norvegicus [3]
  AUC: 557 ng·h/mL
Rattus norvegicus [17]
  Vdss: 1.39 L/kg
Rattus norvegicus [18]
  F: 35.8%
[19]
  Drug metabolism: Metabolite_Detected
[20]
  Drug metabolism: Metabolite_Detected
[21]
  Drug metabolism: Metabolite_Detected

## C=CC(=O)N[C@@H]1Cn2c(c(-c3ccc(C(=O)N[C@@H](C)c4ccccn4)cc3)c3c(N)ncnc32)C1=C
[1]
  IC50: 50.4 nM

## C=CC(=O)NCCC(=O)NC1Cn2c(c(-c3ccc(Oc4ccccc4)cc3)c3c(N)ncnc32)C1=C (stereo not drawn)
[1]
  IC50: 725 nM

## C=CC(=O)N[C@@H]1Cn2c(c(-c3ccc(Oc4ccc(O)cc4)cc3)c3c(N)ncnc32)C1=C
[4]
  Drug metabolism: Metabolite_Detected
[5]
  Drug metabolism: Metabolite_Detected
[6]
  Drug metabolism: Metabolite_Detected

## C=CC(=O)N[C@@H]1Cn2c(c(-c3ccc(Oc4ccc(C(F)(F)F)cc4)cc3)c3c(N)ncnc32)C1=C
[1]
  IC50: 7.4 nM

## C=C1c2c(-c3ccc(Oc4ccccc4)cc3)c3c(N)ncnc3n2C[C@@H]1NC(=O)C#CC
[1]
  IC50: 3.3 nM

## C=CC(=O)N[C@@H]1Cn2c(c(-c3ccc(Oc4ccc(F)cc4)cc3)c3c(N)ncnc32)C1=C
[1]
  IC50: 2.2 nM

## C=CC(=O)NC1Cn2c(c(-c3ccc(Oc4ccccc4)cc3)c3c(N)ncnc32)C1=C (racemic)
[22]
  Activity: < 1%
[1]
  IC50: 2.8 nM
[23]
  Activity: < 1%
[24]
  IC50: 464 nM
[25]
  Activity: < 1%

## C=CC(=O)N[C@@H]1Cn2c(c(-c3ccc(C(=O)N[C@@H](COC)c4ccccn4)cc3)c3c(N)ncnc32)C1=C
[1]
  IC50: 4.3 nM

## C=C1c2c(-c3ccc(Oc4ccc(O)cc4)cc3)c3c(N)ncnc3n2C[C@H]1NC(=O)C#CCO
[26]
  Drug metabolism: Metabolite_Detected
[27]
  Drug metabolism: Metabolite_Detected

## C=CC(=O)N[C@@H]1Cn2c(c(-c3ccc(Oc4ccc(C(C)(C)C)cc4)cc3)c3c(N)ncnc32)C1=C
[1]
  IC50: 3.7 nM

## C=CC(=O)N[C@@H]1Cn2c(c(-c3ccc(C(=O)NCc4ccccn4)cc3)c3c(N)ncnc32)C1=C
[1]
  IC50: 3.1 nM

## C=CC(=O)N[C@@H]1Cn2c(c(-c3ccc(C(=O)Nc4cc(C(F)(F)F)ccn4)cc3)c3c(N)ncnc32)C1=C
[1]
  IC50: 0.8 nM

## C=C1c2c(-c3ccc(O)cc3)c3c(N)ncnc3n2C[C@H]1NC(=O)C#CC
[26]
  Drug metabolism: Metabolite_Detected
[27]
  Drug metabolism: Metabolite_Detected

## C=CC(=O)N[C@H]1Cn2c(c(-c3ccc(Oc4ccccc4)cc3)c3c(N)ncnc32)C1=C
[1]
  IC50: 6.1 nM

## C=C1c2c(-c3ccc(Oc4ccc(O)cc4)cc3)c3c(N)ncnc3n2C[C@H]1NC(=O)C#CC
[28]
  Drug metabolism: Metabolite_Detected
[26]
  Drug metabolism: Metabolite_Detected
[27]
  Drug metabolism: Metabolite_Detected

## C=CC(=O)N[C@@H](C)C(=O)NC1Cn2c(c(-c3ccc(Oc4ccccc4)cc3)c3c(N)ncnc32)C1=C (stereo partly drawn)
[1]
  IC50: 40.1 nM

## C=CC(=O)NCC(=O)NC1Cn2c(c(-c3ccc(Oc4ccccc4)cc3)c3c(N)ncnc32)C1=C (stereo not drawn)
[1]
  IC50: 23.6 nM

## C=C1c2c(-c3ccc(Oc4ccccc4)cc3)c3c(N)ncnc3n2CC1NC(=O)CC (stereo not drawn)
[1]
  IC50: 62.6 nM

## C=CC(=O)NC1(C(=O)NC2Cn3c(c(-c4ccc(Oc5ccccc5)cc4)c4c(N)ncnc43)C2=C)CC1 (stereo not drawn)
[1]
  IC50: 23.8 nM

## C=C1c2c(-c3ccc(Oc4ccccc4)cc3)c3c(N)ncnc3n2CC1NC(=O)C#CC (racemic)
[1]
  IC50: 2.1 nM

## C=C1c2c(-c3ccc(Oc4ccccc4)cc3)c3c(N)ncnc3n2C[C@H]1NC(=O)C#CCO
[28]
  Drug metabolism: Metabolite_Detected
[26]
  Drug metabolism: Metabolite_Detected
[27]
  Drug metabolism: Metabolite_Detected

## C=C1c2c(-c3ccc(Oc4ccccc4)cc3)c3c(N)ncnc3n2CC1NC(=O)/C=C/CN(C)C (stereo not drawn)
[1]
  IC50: 4.3 nM

## C=C1c2c(-c3ccc(Oc4ccccc4)cc3)c3c(N)ncnc3n2C[C@H]1NC(=O)C=CO
[4]
  Drug metabolism: Metabolite_Detected
[5]
  Drug metabolism: Metabolite_Detected
[6]
  Drug metabolism: Metabolite_Detected

## C=C1c2c(-c3ccc(Oc4ccc(O)cc4)cc3)c3c(N)ncnc3n2C[C@H]1N
[4]
  Drug metabolism: Metabolite_Detected
[28]
  Drug metabolism: Metabolite_Detected
[5]
  Drug metabolism: Metabolite_Detected
